MrgX1 PAM – positive allosteric modulators of MrgX1, primary screen, HEK293 cells, Fluo-4 calcium flux. Mas-related G-protein coupled receptor member X1 (Homo sapiens), Q96LB2. FDSS; hits give high values. B-score at 10 µM. 310,000 compounds, 0.63% hits. AID 588675, 2011;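 active = plate-corrected calcium response at least 3 library SD above typical, normal starting fluorescence, not activating the receptor alone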;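 note: compound read alongside a low EC10 to EC30 dose of BAM8-22 agonist; peak minus trough fluorescence over baseline measured at the second addition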
Target sequence (Q96LB2 whole entry, looked up): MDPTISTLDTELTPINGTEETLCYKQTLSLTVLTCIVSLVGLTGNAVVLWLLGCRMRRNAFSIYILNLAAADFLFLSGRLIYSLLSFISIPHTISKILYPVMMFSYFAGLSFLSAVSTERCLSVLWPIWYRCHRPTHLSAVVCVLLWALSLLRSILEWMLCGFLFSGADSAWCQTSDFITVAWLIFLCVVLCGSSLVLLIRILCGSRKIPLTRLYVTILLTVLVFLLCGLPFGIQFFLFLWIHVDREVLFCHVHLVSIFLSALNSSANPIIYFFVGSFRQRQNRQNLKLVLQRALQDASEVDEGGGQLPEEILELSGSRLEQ
MrgX1 agonist – agonists of human MrgX1 receptor, primary screen, HEK293 cells, Fluo-4 calcium flux | Fluo-4 calcium fluorescence, agonist mode; hits give high values | B-score at 10 µM | 310,000 compounds, 0.44% hits;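 active = calcium response B-score plate-corrected fluorescence ratio at least 3 library SD, with starting fluorescence B-score inside 5 SD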
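Test system: Stable human MrgX1 HEK293 cell line | Schedule: Overnight plating before 1 h dye loading | Read-out basis: Baseline-normalised fluorescence change ratio, B-scored | Detection: Kinetic calcium dye fluorescence, Fluo-4 NW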
MrgX1 antagonist – antagonists of human MrgX1 receptor, primary screen, HEK293 cells, Fluo-4 calcium flux; 310,000 compounds, 1.3% hits; B-score at 10 µM; AID 588676, 2011; Mas-related G-protein coupled receptor member X1 (Homo sapiens), Q96LB2; BAM8-22 antagonism; hits give low values;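 active = calcium-response B-score plate-corrected more than 3 library SD below zero, starting fluorescence within 5 deviations, no agonist response on first addition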;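 note: peak minus trough fluorescence over baseline after final BAM8-22 challenge near maximal dose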
RGS4 act – RGS4 potentiators or activators, primary screen, cell-based, HEK293 M3R inducible RGS4, calcium flux; carbachol calcium flux Fluo4; hits give low values; B-score at 10 µM; 310,000 compounds, 0.92% hits;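 active = B-score of the integrated calcium signal more than 4 SD below the library mean, with starting fluorescence not abnormally high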;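 note: negative B-score means reduced calcium response which marks RGS4 activation or potentiation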
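Test system: HEK293 cells with stable M3R and inducible RGS4; also added: carbachol at ECmax as muscarinic agonist stimulus; schedule: dye loading 30 min 37 °C, buffer rest 30 min RT; technique: kinetic calcium fluorescence imaging with Fluo4-AM dye, 2 µM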
RGS4 block – RGS4 inhibitors, primary screen, cell-based, HEK293 M3R inducible RGS4, calcium flux. 310,000 compounds, 0.45% hits. Fluo-4 calcium flux; hits give high values; triggered by carbachol at its EC20. B-score at 10 µM. Regulator of G-protein signaling 4 (Homo sapiens), P49798;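 active = B-score, a plate-corrected calcium signal, over three deviations above library mean, with baseline fluorescence within five deviations of library mean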;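 note: RGS4 expression induced by doxycycline in cells with stable M3 receptor; B-score is computed from the integrated fluorescence ratio over baseline after carbachol; higher B-score means a larger calcium signal and so more RGS4 inhibition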
The depositor's hits bear a star; i = inactive; nt = no result shown. Rows were chosen to be rich in hits. Some 3.5% of all compounds tested hit in one or more screens of this group.

SMILES	MrgX1 PAM	MrgX1 agonist	MrgX1 antagonist	RGS4 act	RGS4 block
Cc1cc(C)cc(NC(=O)CSc2nnc(-c3cc(C)[nH]n3)n2N)c1	i	i	i	i	i
CCOc1cc(/C=C2/C(=O)ON=C2C)cc(Br)c1O	i	57.6*	i	i	i
Cc1ccc(/C=C2/Sc3ccccc3N(CC(=O)NCCCOC(C)C)C2=O)cc1	i	i	-4.79*	i	i
O=C(N/N=C/c1ccc(O)cc1)c1[nH]c2ccc(Br)cc2c1-c1ccccc1	i	i	i	i	i
COC(C(=O)Nc1ccc(NC(=O)C(OC)c2ccccc2)cc1)c1ccccc1 (centres undefined)	i	i	i	i	i
Cc1cc(NC(=O)CSc2nnc3ccc(-c4ccc(F)cc4)nn23)no1	i	i	i	i	i
O=C(NN1CCOCC1)c1ccc(Br)cc1	i	i	i	i	i
O=C(/C=C/c1ccco1)NCC(=O)N/N=C/c1ccc(Cl)cc1	i	i	-4.97*	i	i
CCC(C)N(CCNC(=O)CC1Oc2ccc(C)cc2NC1=O)C1CCCCC1 (centres undefined)	i	i	i	-7.33*	i
COc1ccccc1CNC(=O)C1CCC(CNS(=O)(=O)c2ccccc2)CC1 (centres undefined)	i	i	i	i	i
COC(=O)c1ccccc1SC(CC(=O)c1ccccc1)c1ccc(F)cc1 (centres undefined)	i	i	i	-7.13*	i
O=C1C(Cl)=C(NC2CCCCC2)C(=O)N1c1ccc(Cl)cc1	14.7*	i	i	i	i
Cc1cccc(C)c1NC(=O)CN(C)C(=O)C1CCN(c2ncnc3sc(C)c(C)c23)CC1	i	i	i	i	i
c1ccc(COc2ccc(CNCc3cccs3)cc2)cc1	i	i	i	-8.26*	i
O=C(NC(=S)Nc1cccc(S(=O)(=O)NC2=NCCC2)c1)c1cc(-c2ccco2)nc2ccccc12	i	i	-4.95*	i	i
Cc1cc(-c2ccc(NC(=O)[C@@H]3CCCC[C@@H]3C(=O)O)c(C)c2)ccc1NC(=O)[C@@H]1CCCC[C@@H]1C(=O)O	i	i	i	i	i
COC(=O)c1ccc(Oc2c(Cl)cccc2[N+](=O)[O-])cc1	8.57*	i	i	i	i
COc1ccc(C(=O)NNC(=S)NC(=O)c2ccc(Br)o2)cc1OC	i	52.7*	i	i	i
CN1CCN(C(c2cccc(Cl)c2)c2ccccc2Cl)CC1 (centres undefined)	i	i	i	-7.98*	i
Cc1ccc(S(=O)(=O)NC(=O)Nc2ccc(OC(F)F)cc2)cc1	i	i	i	i	i
O=C(CC(=O)c1ccccc1O)c1cccc(F)c1	i	i	i	i	i
COCCCNC(=S)N1CCN(c2nc(-c3ccc(F)cc3)cs2)CC1	i	i	i	i	i
OCC1CCCN(c2nc(CN3CCCCC3)nc3scc(-c4ccccc4)c23)C1 (centres undefined)	i	i	i	i	i
Cc1nc2ccccc2c2oc(C(=O)N3CCN(c4ccc([N+](=O)[O-])cc4)CC3)cc12	6.65*	i	i	i	i
COc1ccccc1-c1nc2c(c(SCC(=O)N3CCCCC3)n1)Cc1c(CO)cnc(C)c1O2	i	i	i	-8.1*	i
COc1ccc(CC(=O)Nc2cccc(-c3nnc(-c4ccc(C)cc4)o3)c2)cc1OC	i	i	i	-10.1*	i
Cc1nn(-c2ccccc2)c(C)c1/C=N/NC(=O)c1cccs1	i	i	-7.06*	i	i
CNCc1ccccc1Sc1ccc(O)c(O)c1	i	i	-5.66*	-7.51*	i
COc1ccc2nc(N3C(=O)/C(=C/c4ccccc4)NC3=S)sc2c1	6.78*	i	i	i	i
CCCN1C(=O)C2(C(C(=O)c3ccc(C)o3)=C(O)C(=O)N2CCCOC)c2ccccc21 (centres undefined)	i	i	i	i	i

Bioassay records (PubChem BioAssay)
